Test results from ChEMBL document CHEMBL5385940 (J Nat Prod, 2024).
Calls of active or inactive are those of the source. The rule behind the calls is not given here.

Columns and labels:
[1] = Cytotoxicity against mouse 3T3-L1 cells assessed as cell viability at 25 uM incubated for 48 hrs by CCK-8 assay relative to control; type: toxicity, cell-based; details: read-out: Activity
Method in brief: (§1)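 3T3-L1 preadipocytes seeded at 1 × 10^3 cells/well and left 12 h, then exposed to alkaloids for 48 h. Viability by CCK-8, absorbance at 450 nm, relative to control. Lovastatin 5 μM included. Mean ± SD, n = 3.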

[2] = Cytotoxicity against mouse 3T3-L1 cells assessed as cell viability at 10 uM incubated for 48 hrs by CCK-8 assay relative to control; type: toxicity, cell-based; details: read-out: Activity; method in brief: as §1
[3] = Cytotoxicity against mouse 3T3-L1 cells assessed as cell viability at 100 uM incubated for 48 hrs by CCK-8 assay relative to control; type: toxicity, cell-based; details: read-out: Activity; method in brief: as §1
[4] = Cytotoxicity against mouse 3T3-L1 cells assessed as cell viability at 5 uM incubated for 48 hrs by CCK-8 assay relative to control; type: toxicity, cell-based; details: read-out: Activity; method in brief: as §1
[5] = Cytotoxicity against mouse 3T3-L1 cells assessed as cell viability at 50 uM incubated for 48 hrs by CCK-8 assay relative to control; type: toxicity, cell-based; details: read-out: Activity; method in brief: as §1
[6] = Cytotoxicity against mouse 3T3-L1 cells assessed as cell viability at 20 uM incubated for 48 hrs by CCK-8 assay relative to control; type: toxicity, cell-based; details: read-out: Activity; method in brief: as §1
[7] = Cytotoxicity against mouse 3T3-L1 cells transfected with Lenti-PPARgamma-Luc reporter assessed as cell viability at 10 uM incubated for 48 hrs by CCK-8 assay relative to control; type: toxicity, cell-based; details: read-out: Activity
Method in brief: (§2)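 3T3-L1-Lenti-PPARγ-Luc reporter cells (lentivirus-transduced) exposed to alkaloids at a range of concentrations. Viability by CCK-8, absorbance at 450 nm, relative to control, used to set maximum noncytotoxic concentrations. Triplicate.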

[8] = Cytotoxicity against mouse 3T3-L1 cells transfected with Lenti-PPARgamma-Luc reporter assessed as cell viability at 0.1 uM incubated for 48 hrs by CCK-8 assay relative to control; type: toxicity, cell-based; details: read-out: Activity; method in brief: as §2
[9] = Cytotoxicity against mouse 3T3-L1 cells transfected with Lenti-PPARgamma-Luc reporter assessed as cell viability at 20 uM incubated for 48 hrs by CCK-8 assay relative to control; type: toxicity, cell-based; details: read-out: Activity; method in brief: as §2
3T3-L1 [10] = test: Inhibition of adipogenesis in mouse 3T3-L1 cells assessed as downregulation of PPARgamma relative protein level […] by Western blot analysis; type: functional, cell-based
Method in brief: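 Differentiated 3T3-L1 adipocytes treated with alkaloids at several doses. Lysed in RIPA with PMSF on ice for 30 min. Proteins transferred to PVDF and blocked with 5% skim milk for 2 h at 25 °C. Primary antibody 2 h, HRP secondary 1 h. PPARγ protein level expressed relative to control. n = 3.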

[11] = Cytotoxicity against mouse 3T3-L1 cells transfected with Lenti-PPARgamma-Luc reporter assessed as cell viability at 5 uM incubated for 48 hrs by CCK-8 assay relative to control; type: toxicity, cell-based; details: read-out: Activity; method in brief: as §2
[12] = Cytotoxicity against mouse 3T3-L1 cells assessed as cell viability at 15 uM incubated for 48 hrs by CCK-8 assay relative to control; type: toxicity, cell-based; details: read-out: Activity; method in brief: as §1
3T3-L1 [13] = test: Anti-adipogenic activity in mouse 3T3-L1 cells transfected with Lenti-PPARgamma-Luc reporter assessed as inhibition of PPARgamma expression by luminescence based microplate reader analysis; type: functional, cell-based
[14] = Cytotoxicity against mouse 3T3-L1 cells transfected with Lenti-PPARgamma-Luc reporter assessed as cell viability at 25 uM incubated for 48 hrs by CCK-8 assay relative to control; type: toxicity, cell-based; details: read-out: Activity; method in brief: as §2
[15] = Cytotoxicity against mouse 3T3-L1 cells transfected with Lenti-PPARgamma-Luc reporter assessed as cell viability at 15 uM incubated for 48 hrs by CCK-8 assay relative to control; type: toxicity, cell-based; details: read-out: Activity; method in brief: as §2
[16] = Cytotoxicity against mouse 3T3-L1 cells transfected with Lenti-PPARgamma-Luc reporter assessed as cell viability at 1 uM incubated for 48 hrs by CCK-8 assay relative to control; type: toxicity, cell-based; details: read-out: Activity; method in brief: as §2
3T3-L1 [17] = test: Anti-adipogenic activity in mouse 3T3-L1 preadipocytes assessed as inhibition of lipid accumulation incubated for 6 days by Nile Red staining based fluorescence microscopic analysis; type: functional, cell-based; details: time 6.0 day
[18] = Cytotoxicity against mouse 3T3-L1 cells transfected with Lenti-PPARgamma-Luc reporter assessed as cell viability at 30 uM incubated for 48 hrs by CCK-8 assay relative to control; type: toxicity, cell-based; details: read-out: Activity; method in brief: as §2

Row | Compound | viability at 48 h, 25 µM [1] [%] | viability at 48 h, 10 µM [2] [%] | viability at 48 h, 100 µM [3] [%] | viability at 48 h, 5 µM [4] [%] | viability at 48 h, 50 µM [5] [%] | viability at 48 h, 20 µM [6] [%] | viability at 48 h, 10 µM [7] [%] | viability at 48 h, 0.1 µM [8] [%] | viability at 48 h, 20 µM [9] [%] | inhibition (3T3-L1 [10]) | viability at 48 h, 5 µM [11] [%] | viability at 48 h, 15 µM [12] [%] | Activity (3T3-L1 [13]) | viability at 48 h, 25 µM [14] [%] | viability at 48 h, 15 µM [15] [%] | viability at 48 h, 1 µM [16] [%] | Activity (3T3-L1 [17]) | viability at 48 h, 30 µM [18] [%]
1 | COc1cc2c(cc1O)C(Cc1ccc(O)c(-c3c(O)c(OC)cc4c3C(Cc3ccc(O)cc3)N(C)CC4)c1)N(C)CC2 (stereo unspecified) | > 80 | > 80 | > 80 | > 80 | > 80 | – | – | – | – | – | – | – | – | – | – | – | – | –
2 | COc1cc2c(cc1OC)[C@@H](Cc1ccc(O)c(Oc3cc4c(cc3OC)CCN(C)[C@@H]4Cc3ccc(O)cc3)c1)N(C)CC2 | < 80 | > 80 | – | > 80 | – | > 80 | > 80 | > 80 | < 80 | Active | > 80 | > 80 | Dose-Dependent Effect | < 80 | > 80 | > 80 | Dose-Dependent Effect | < 80
